Pyk2 oligo antag – antagonists of human Pyk2 oligomerization; 99,000 tested, 0.83% active; Q293 cells, Pyk2 FERM NanoBiT luminescence; active compounds read low; z-score (the deposit names both 25 µM and 10 µM);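 active = Z-score of -3 or lower, scaled per plate to the spread of control and sample wells; inactive = z-score above -3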;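 also: negative z-score means lost luminescence so less FERM oligomerization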
Rev-RRE block – HIV Rev-RRE protein-RNA interaction inhibition. 97,000 tested, 0.79% active. inhibition, % at 8 µM. Rev peptide-RRE RNA binding, FRET. P05866. AID 704;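 active = inhibition above the screen-wide mean plus 3 SD, cut at about 35% in these data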;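 also: 0% = median DMSO wells and 100% = median Neomycin B control wells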
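Test system – labelled RRE RNA duplex and labelled Rev peptide · Reagent – labelled Rev peptide · Doses – one concentration, 8 µM nominal · Incubation – 5 + 15 min at 25 °C · Signal – FRET fluorescence readout · Read-out basis – % inhibition of FRET ratio versus controls · Control set – DMSO wells as 0% and neomycin B wells as 100% inhibition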
Measles CPE – protection of cells from measles virus. Measles virus-infected cells, CPE protection, absorbance. protection (pct of control), % at 4 µM. 140,000 tested, 1.5% active. AID 841; in the data active = protection mostly above about 24%, no sharp cut-off; inactive = mostly below about 26%
Phagocytosis inh – blocks phagocytosis by macrophages; J774A.1 macrophage IgG-bead phagocytosis, imaging; inhibition, % at 5 µM; 110,000 tested, 0.07% active; AID 1029;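 active = inhibition above the mean of the plate negative controls plus 5 SD, cut at about 13% in these data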;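 also: phagocytic index as fraction of beads internalized from green versus red external bead signal; plate controls were DMSO negative control for no effect and cytochalasin-D positive control for full effect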
Cav32 inh – inhibitors of human Cav3.2 T-type calcium channel; O95180; Cav3.2-expressing cells, Fluo-4 calcium fluorescence FDSS; active compounds read low; B-score at 10 µM; 100,000 tested, 4% active; AID 449739;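 active = single-dose well whose peak fluorescence ratio is a statistical outlier from its plate by either plate-standardised score or position-corrected B-score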
DAT uptake mod – modulates human dopamine transporter uptake under cocaine; LLC-PK1 hDAT cells, [14C]-dopamine uptake with cocaine IC80; actives deviate in either direction; B-score at 10 µM; 110,000 tested, 1.3% active; AID 449768;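 active = Z score or B-score, a plate-position-corrected score, falls beyond the plate's 99.7% confidence bounds, in either direction; inactive = both scores lie inside the 99.7% bounds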;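 also: scored against the spread of the other compound wells on the same plate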
* hit, by the source's call. The list is not random: actives were taken first. Their share in the collection is about 5.9%.

How did COc1ccc(NC(=O)C(c2ccccc2)N(C)C(=O)c2ccc(=O)[nH]c2)cc1 (stereo not given) do in these assays?
Measles CPE: 31*

Results for CCOc1cc(-c2c(C#N)c(N)nc3c2CCc2ccccc2-3)ccc1O ?
Measles CPE: 26; Phagocytosis inh: -4

What do the screens show for `O=C(CCn1cnc2ccccc2c1=O)Nc1nc(-c2ccc(Br)cc2)cs1`?
Measles CPE: 11; Phagocytosis inh: -3

How did Cc1ccc(CNC(=O)C(=O)NCC2OCCN2S(=O)(=O)c2ccc3c(c2)OCCO3)cc1 (stereo not given) do in these assays?
Measles CPE: 11; Cav32 inh: -4.5*; DAT uptake mod: 0.29

What do the screens show for `Cc1ncc(CCl)c2c1OC(C)(C)OC2`?
Pyk2 oligo antag: 1.2; Rev-RRE block: 7; Measles CPE: 2; Cav32 inh: 2.4; DAT uptake mod: 0.21

Results for CC(C1CC2CCC1C2)n1c(COc2ccccc2F)nnc1SCC(N)=O (stereo not given) ?
Pyk2 oligo antag: -0.66; Rev-RRE block: 6; Measles CPE: 6; Phagocytosis inh: -1; Cav32 inh: 0.093; DAT uptake mod: 0.14

What do the screens show for `Cc1ccc(NC(=O)c2cc(N3C(=O)C=CC3=O)ccc2Cl)cc1C`?
Measles CPE: 6; Phagocytosis inh: -9

How did CC(=O)c1ccc(NS(=O)(=O)c2cccc(C)c2)cc1 do in these assays?
Pyk2 oligo antag: 0.2; Rev-RRE block: 9; Measles CPE: 41*; Phagocytosis inh: 3; Cav32 inh: -0.12; DAT uptake mod: -0.22

How did N#CC1=C(N)OC2=C(C(=O)CCC2)C1Cc1ccccc1 (stereo not given) do in these assays?
Pyk2 oligo antag: 0.28; Rev-RRE block: 1; Cav32 inh: 0.18; DAT uptake mod: 1.7

What do the screens show for `CCOC(=O)c1c(Cc2cccc(Cl)c2)c[nH]c1C`?
Measles CPE: 13; Phagocytosis inh: -17

How did O=C(COc1ccc(Cl)cc1Cl)N(Cc1ccco1)C1CCS(=O)(=O)C1 (stereo not given) do in these assays?
Pyk2 oligo antag: -0.37; Rev-RRE block: 7; Measles CPE: 2; Phagocytosis inh: 0; Cav32 inh: -0.67; DAT uptake mod: 2.9*

What do the screens show for `O=C(c1ccc2c(c1)OCO2)N(Cc1cccs1)C1(C(=O)NC2CCCCC2)CCCCC1`?
Measles CPE: 7; Phagocytosis inh: -2

What do the screens show for `C[N+]1(C2CCC3CCCC2C3O)CCCC1` (stereo not given)?
Measles CPE: 9; Phagocytosis inh: -5

What do the screens show for `CCSc1nnc(NC(=O)CSc2nccn2-c2cc(C)cc(C)c2)s1`?
Rev-RRE block: 3; Measles CPE: 16; Phagocytosis inh: 0; Cav32 inh: -0.62; DAT uptake mod: -0.31

Results for O=C(CSc1nccn1-c1ncc(C(F)(F)F)cc1Cl)c1ccc(Cl)cc1 ?
Pyk2 oligo antag: 0.61; Rev-RRE block: 12; Measles CPE: 12; Cav32 inh: -2.5*; DAT uptake mod: 2.5

Results for Cc1onc(-c2ccccc2)c1C(=O)Nc1cccc(OC(C)C)c1 ?
Pyk2 oligo antag: -0.48; Rev-RRE block: 12; Measles CPE: 2; Phagocytosis inh: 0; Cav32 inh: -0.99; DAT uptake mod: 0.046

How did CCOc1cc(-c2cc(-c3ccc(C)cc3)nc(N)c2C#N)ccc1O do in these assays?
Pyk2 oligo antag: -3.8*; Rev-RRE block: 39*; Measles CPE: 13; Phagocytosis inh: -2; Cav32 inh: 0.54; DAT uptake mod: 1.3

How did Cc1cc(Cl)cc(Cl)c1CNc1c([N+](=O)[O-])c(=O)oc2ccccc12 do in these assays?
Measles CPE: 5; Phagocytosis inh: 2

What do the screens show for `COc1ccc(-n2cc(C(=O)Nc3cc([N+](=O)[O-])ccc3OC)c3ccccc3c2=O)cc1`?
Measles CPE: 30; Phagocytosis inh: -7

Results for CCCNC(=O)c1onc(CSc2ccc(Cl)cc2)c1C(=O)NCCC(C)C ?
Cav32 inh: -3.1; DAT uptake mod: 0.025

How did COC(=O)C1=NN(C(=O)c2ccc(C)cc2)C(O)(c2ccc(Cl)cc2)C1 (stereo not given) do in these assays?
Rev-RRE block: 7; Measles CPE: 5; Phagocytosis inh: 1; Cav32 inh: -3.2*; DAT uptake mod: 1.1

How did CCN1C=C(Cc2ccc(OC)cc2)C2=C(C1)C(c1ccc(OC)cc1)C(C#N)=C(N)O2 (stereo not given) do in these assays?
Pyk2 oligo antag: 0.68; Rev-RRE block: 40*; Measles CPE: 14

What do the screens show for `O=C1C=C(c2ccc(Cl)cc2)OC2(CCCC2)O1`?
Pyk2 oligo antag: 0.39; Rev-RRE block: 4; Measles CPE: 8; Cav32 inh: -0.58; DAT uptake mod: -2.6*

How did CCOc1ccccc1Nc1nnc(C)c(=O)[nH]1 do in these assays?
Pyk2 oligo antag: 0.63; Rev-RRE block: 1; Measles CPE: 60*; Phagocytosis inh: -2; Cav32 inh: -0.16; DAT uptake mod: -0.58

How did C/C=C(/C)C(=O)OC1c2c(ccc3ccc(=O)oc23)OC(C)(C)C1OC(=O)/C(C)=C\C (stereo not given) do in these assays?
Cav32 inh: -5.1*; DAT uptake mod: -0.34

What do the screens show for `COc1cc(-c2nn3c(-c4ccccc4)nnc3s2)cc(OC)c1OC`?
Pyk2 oligo antag: -0.09; Rev-RRE block: 1; Measles CPE: 10; Phagocytosis inh: 1; Cav32 inh: 1.8; DAT uptake mod: 2.7*

Results for O=C1C=CC(=O)N1c1ccc(OC(F)F)cc1 ?
Measles CPE: 15

Results for CCOc1cc(/C=C(\C#N)c2[nH]nc(N)c2C#N)ccc1O ?
Pyk2 oligo antag: -3.1*; Rev-RRE block: 22; Measles CPE: 31; Phagocytosis inh: 0; Cav32 inh: 0.019; DAT uptake mod: -0.83

Results for O=C(NNCC(O)COc1ccccc1)c1ccccc1 (stereo not given) ?
Measles CPE: 49*; Phagocytosis inh: -4

How did CCOC(=O)C1=C(C)N(CC(C)C)C(=O)/C1=C\c1ccc(OCC(=O)Nc2ccccc2)cc1 do in these assays?
Pyk2 oligo antag: -0.14; Rev-RRE block: 5; Measles CPE: 35; Cav32 inh: -5.5*; DAT uptake mod: 1.1

Screens (PubChem BioAssay)
